This is an account of results in ChEMBL document CHEMBL3994613, “Diaryltriazenes as antibacterial agents against methicillin resistant Staphylococcus aureus (MRSA) and Mycobacterium smegmatis” (Eur J Med Chem, 2017).

Values after ≈ are worked out from the molar mass of the structure shown.

The MBC is the lowest tested concentration that kills the bacteria rather than only halting them. A higher MBC goes with weaker bactericidal potency.

For series [1], the system named is Streptococcus pneumoniae. As to the kind of experiment: Antibacterial activity against Streptococcus pneumoniae R6 after 18 to 20 hrs by broth microdilution method. It is filed as functional. The essentials:
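Broth microdilution per EUCAST in BHI broth. Inoculum from colonies on BHI agar with 5% sheep blood, final 5×10^4 CFU/mL. Read after 18–20 h anaerobic incubation at 37 °C.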
(In general: In broth dilution the organism is exposed to a series of concentrations in liquid medium.)

Series [2] concerns Escherichia coli. Nature of the series: Bactericidal activity against Escherichia coli D22 after 18 to 20 hrs by microdilution method. It is filed as functional.
Series [3] is described as follows: Stability of the compound in organic solvent. It is filed as physicochemical.
Series [4] can be described thus: Solubility of the compound in water. The settings on record: buffer. It is filed as physicochemical.
The nature of series [5]: Stability of the compound in solid state. It is filed as physicochemical.
Series [6] deals with Staphylococcus aureus. Nature of the series: Antibacterial activity against methicillin-resistant Staphylococcus aureus USA300 after 18 to 20 hrs by microdilution method. It is filed as functional. A digest of the protocol:
(§1)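 EUCAST broth microdilution in LB broth. Inoculum prepared by direct colony suspension from 20–24 h LB agar (E. coli DH10β) or 5% sheep blood BHI agar (MRSA USA300) growth. Final inoculum 2×10^4 CFU/mL, 18–20 h aerobic at 37 °C, growth read on a plate reader, at least duplicate.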

Series [7] has as its system Staphylococcus aureus. As to the kind of experiment: Induction of membrane integrity impairment in Staphylococcus aureus USA300 assessed as cells with intact membrane at 8 ug/ml measured after 30 mins by Baclight assay relative to control. It is filed as functional. The essentials:
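LIVE/DEAD BacLight fluorescence assay. Live cells in 0.85% NaCl at OD600 0.2 were exposed to compound in DMSO for 30 min at 37 °C. Dye was then added and incubated 15 min in the dark at room temperature. Fluorescence read at ex 485 nm, em 530/630 nm. Intact membrane % came from a live/dead (isopropanol-killed) standard curve, at least triplicate, mean±SD.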

Series [8] concerns Mycolicibacterium smegmatis. Nature of the series: Bactericidal activity against Mycobacterium smegmatis MC2 155 after 96 hrs by microdilution method. It is filed as functional. The settings on record: str. MC2 155, 96 h. The essentials:
(§2)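 Microdilution in TSB broth. Inoculum from colonies grown 96 h on TSA, final 1×10^5 CFU/mL, aerobic 94–98 h at 37 °C, growth read on a plate reader, at least duplicate.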

In series [9] the test system is Escherichia coli. As to the kind of experiment: Antibacterial activity against N43 CGSC 5583 knock out Escherichia coli after 18 to 20 hrs by microdilution method. It is filed as functional. The essentials:
(§3)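 Broth microdilution per EUCAST in LB broth. Inoculum from 20–24 h colonies by CLSI direct colony suspension (LB agar for E. coli), final 2×10^4 CFU/mL. Read after 18–20 h aerobic incubation at 37 °C on plate reader, at least one duplicate.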

In series [10] the test system is Bacillus subtilis. As to the kind of experiment: Antibacterial activity against Bacillus subtilis ATCC 6051 after 18 to 20 hrs by broth microdilution method. It is filed as functional. The essentials: as §3
The test system of series [11] is Acinetobacter baumannii. Nature of the series: Antibacterial activity against Acinetobacter baumannii ATCC 19606 after 18 to 20 hrs by broth microdilution method. It is filed as functional. The settings on record: ATCC 19606 = CIP 70.34 = JCM 6841. A digest of the protocol: (§4)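 Broth microdilution per EUCAST in TSB broth. Inoculum prepared by CLSI direct colony suspension from 20–24 h TSA colonies, final 3×10^4 CFU/mL. Aerobic incubation for 18–20 h at 37 °C, growth read on plate reader, at least one duplicate.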

For series [12], the system named is Escherichia coli. Nature of the series: Bactericidal activity against Escherichia coli DH10beta harboring pHuLUC3 after 18 to 20 hrs by microdilution method. It is filed as functional. The essentials: as §1
Series [13] in a line: Stability of the compound in water. It is filed as physicochemical. The settings on record: buffer.
In series [14] the test system is Mycolicibacterium smegmatis. As to the kind of experiment: Antimycobacterial activity against Mycobacterium smegmatis MC2 155 after 94 to 98 hrs by microdilution method. It is filed as functional. The settings on record: str. MC2 155. A digest of the protocol:
as §2

The test system of series [15] is Escherichia coli. Nature of the series: Antibacterial activity against Escherichia coli D22 after 18 to 20 hrs by microdilution method. It is filed as functional. The essentials: as §3
Series [16] relates to Klebsiella pneumoniae. As to the kind of experiment: Antibacterial activity against Klebsiella pneumoniae ATCC 13882 after 18 to 20 hrs by broth microdilution method. It is filed as functional. A digest of the protocol:
as §4

In series [17] the test system is Pseudomonas aeruginosa. Nature of the series: Antibacterial activity against Pseudomonas aeruginosa PA0001 after 18 to 20 hrs by broth microdilution method. It is filed as functional. The essentials: (§5)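 EUCAST broth microdilution in LB broth. Inoculum from 20–24 h LB agar colonies (CLSI direct colony suspension), final 3×10^4 CFU/mL. Aerobic incubation 18–20 h at 37 °C, plate-reader read-out, at least one duplicate.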

In series [18] the test system is Streptococcus pneumoniae. As to the kind of experiment: Bactericidal activity against Streptococcus pneumoniae R6 after 18 to 20 hrs by broth microdilution method. It is filed as functional.
For series [19], the system named is Escherichia coli. Nature of the series: Antibacterial activity against Escherichia coli DH10beta harboring pHuLUC3 after 18 to 20 hrs by microdilution method. It is filed as functional. The essentials: as §1
Series [20] concerns Bacillus subtilis. Nature of the series: Bactericidal activity against Bacillus subtilis ATCC 6051 after 18 to 20 hrs by broth microdilution method. It is filed as functional.
Series [21] relates to Staphylococcus aureus. Nature of the series: Antibacterial activity against methicillin-resistant Staphylococcus aureus 1653 after 18 to 20 hrs by broth microdilution method. It is filed as functional. A digest of the protocol: (§6)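 EUCAST broth microdilution in LB broth. Inoculum from 20–24 h colonies on 5% sheep blood BHI agar, final 3×10^4 CFU/mL, 18–20 h aerobic at 37 °C, plate reader, at least duplicate.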

Series [22] relates to Acinetobacter baumannii. As to the kind of experiment: Antibacterial activity against Acinetobacter baumannii ATCC BAA-1605 after 18 to 20 hrs by broth microdilution method. It is filed as functional. The essentials:
as §4

Series [23] concerns Staphylococcus aureus. Nature of the series: Bactericidal activity against methicillin-resistant Staphylococcus aureus USA300 after 18 to 20 hrs by microdilution method. It is filed as functional. A digest of the protocol: as §1
For a further series, the system named is Saccharomyces cerevisiae. As to the kind of experiment: Antibacterial activity against Saccharomyces cerevisiae after 18 to 20 hrs by microdilution method. A digest of the protocol: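 Microdilution in YEP broth against wild-type yeast grown on YEP agar. Final inoculum 1×10^5 CFU/mL. Read after 18–20 h aerobic incubation at 30 °C on plate reader, at least one duplicate.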

Series [24] has as its system Enterococcus faecalis. Nature of the series: Bactericidal activity against vancomycin resistant Enterococcus faecalis 501 after 18 to 20 hrs by broth microdilution method. It is filed as functional. A digest of the protocol:
(§7)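 EUCAST microdilution in BHI broth. Inoculum from 20–24 h colonies on 5% sheep blood BHI agar, final 3×10^4 CFU/mL, 18–20 h aerobic at 37 °C, plate reader, at least duplicate.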

The subject of series [25] is Klebsiella pneumoniae. Nature of the series: Antibacterial activity against Klebsiella pneumoniae ATCC 700603 after 18 to 20 hrs by broth microdilution method. It is filed as functional. The essentials: as §4
Series [26] concerns Enterococcus faecalis. As to the kind of experiment: Antibacterial activity against vancomycin resistant Enterococcus faecalis 501 after 18 to 20 hrs by broth microdilution method. It is filed as functional. The essentials: as §7
For series [27], the system named is Pseudomonas aeruginosa. As to the kind of experiment: Antibacterial activity against Pseudomonas aeruginosa ATCC 27853 after 18 to 20 hrs by broth microdilution method. It is filed as functional. The essentials: as §5
The test system of series [28] is Staphylococcus aureus. Nature of the series: Bactericidal activity against methicillin-resistant Staphylococcus aureus 1653 after 18 to 20 hrs by broth microdilution method. It is filed as functional. A digest of the protocol: as §6
Series [29] can be described thus: Stability in PBS buffer at pH 7.4 NMR method. It is filed as physicochemical.
Series [30] can be described thus: Stability in PBS buffer at pH 7.4 by TLC method. It is filed as physicochemical.
Series [31] in a line: Stability in pH 7.4 DMSOd6/PBS buffer assessed as glutathione reactivity incubated for 24 hrs by 1H NMR spectroscopic method. It is filed as physicochemical. The settings on record: pH 7.4, 24 h. A digest of the protocol:
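Equimolar reduced glutathione and compound were incubated at room temperature in DMSO-d6/phosphate buffer pH 7.4 (1:1, v/v). The mixture was monitored by NMR.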

As for `O=C(CCl)N(/N=N/c1ccc([N+](=O)[O-])cc1C(F)(F)F)c1ccc([N+](=O)[O-])cc1C(F)(F)F`, the MIC with Streptococcus pneumoniae [1] is 0.0312 µg/mL (≈ 0.0625 µM); in the series with Staphylococcus aureus [6], 2 µg/mL (≈ 4 µM); against Escherichia coli [9], more than 128 µg/mL; with Bacillus subtilis [10], 0.0312 µg/mL (≈ 0.0625 µM); in the series with Acinetobacter baumannii [11] it was more than 128 µg/mL; in series [14], 32 µg/mL (≈ 64 µM). The MIC is 0.5 µg/mL (≈ 1 µM) in the series on Escherichia coli [15]; more than 128 µg/mL in the series with Klebsiella pneumoniae [16]; more than 128 µg/mL in the series on Pseudomonas aeruginosa [17]; 128 µg/mL (≈ 256 µM) with Escherichia coli [19]; 0.03 µg/mL (≈ 0.06 µM) with Staphylococcus aureus [21]; more than 128 µg/mL in the series on Acinetobacter baumannii [22]. The MIC is more than 128 µg/mL against Saccharomyces cerevisiae, more than 128 µg/mL in the series with Klebsiella pneumoniae [25], 1 µg/mL (≈ 2 µM) against Enterococcus faecalis [26] and more than 128 µg/mL against Pseudomonas aeruginosa [27]. Besides, the minimal bactericidal concentration (MBC) in the series on Escherichia coli [2] is 16 µg/mL (≈ 32 µM); in [8], more than 128 µg/mL; with Escherichia coli [12], more than 128 µg/mL; with Streptococcus pneumoniae [18], 0.125 µg/mL (≈ 0.25 µM); in the series on Bacillus subtilis [20] it was 4 µg/mL (≈ 8 µM); with Staphylococcus aureus [23], 2 µg/mL (≈ 4 µM). In addition, the MBC against Enterococcus faecalis [24] was more than 128 µg/mL; against Staphylococcus aureus [28], 0.5 µg/mL (≈ 1 µM). Besides, the Stability entry in series [3], in [5] and in series [13] was “Stable” each time. Also, in series [4], the solubility entry is “Soluble”. Besides, the Activity in the series with Staphylococcus aureus [7] is listed as 100%.
For the compound `O=[N+]([O-])c1ccc(/N=N/[N-]c2ccc([N+](=O)[O-])cc2C(F)(F)F)c(C(F)(F)F)c1.[K+]`, the Stability entry in [3], in series [5], in [13], in series [29], in [30] and in series [31] was “Stable” each time. The solubility entry in series [4] is given as “Soluble”.
